# According to ChEMBL document CHEMBL3758150, “Discovery and SAR of N-(1-((substituted piperidin-4-yl)methyl)-3-methoxypiperidin-4-yl)-2-methoxybenzamide derivatives: 5-Hydroxytryptamine receptor 4 agonist as a potent prokinetic agent” (Eur J Med Chem, 2016):
# pEC50, pIC50: −log10 of the molar value.
# Tests used:
# [1] = target: Voltage-gated inwardly rectifying potassium channel KCNH2 (Homo sapiens, UniProt Q12809); assay: Inhibition of human ERG channel by fluorescence polarization assay
# [2] = target: T1, 5-hydroxytryptamine receptor 4 (Homo sapiens, UniProt Q13639); assay: Displacement of [3H]-GR113808 from human 5-HT4 receptor expressed in African green monkey COS7 cell membranes after 30 mins by liquid scintillation counting analysis; design: species or system COS-7
# Summary of the method: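 Membranes from Cos-7 cells expressing human 5-HT4: cells washed in PBS, pelleted, then resuspended in ice-cold 50 mM HEPES pH 7.4 and spun at 40,000 g for 30 min at 4 °C. Nonspecific binding was set with 10 μM 5-HT. IC50 came from linear regression of the displacement curve.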
# [3] = tested on: Rattus norvegicus; assay: Induction of gastric emptying rate in Sprague-Dawley rat at 5 mg/kg, iv administered prior to feeding measured after 30 mins; format: functional, Stomach
# [4] = Solubility of the compound in distilled water; format: physicochemical
# [5] = target: 5-hydroxytryptamine receptor 4 (Rattus norvegicus, UniProt Q62758); assay: Agonist activity at 5-HT4 receptor in rat esophageal thoracic muscularis mucosae assessed as carbachol-induced contraction
# Summary of the method: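 The distal 1.2 cm of rat esophagus was equilibrated 60 min in Krebs–Henseleit, washed every 15 min, with isometric force recording. Tissue was precontracted with 3 μM carbachol, then given a cumulative relaxation curve to 5-HT. After a wash and 60 min recovery it was recontracted and a test-compound curve run. Potency is relative to 5-HT in the same preparation.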
# [6] = tested on: Rattus norvegicus; assay: Induction of gastric emptying rate in Sprague-Dawley rat at 0.5 mg/kg, po administered prior to feeding measured after 30 mins; format: functional, Stomach
# Summary of the method: (§1)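 Male Sprague-Dawley rats (220–250 g) were fasted 18 h with free water. A 2 mL semisolid meal was gavaged 50 min after drug, and rats were killed 30 min later. Stomach plus contents were weighed. Gastric emptying (%) = [1 − test stomach weight/0-time control stomach weight] × 100.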
# [7] = tested on: Rattus norvegicus; assay: Induction of gastric emptying rate in Sprague-Dawley rat at 5 mg/kg, iv administered prior to feeding along with cisplatin injection measured after 40 mins; format: functional, Stomach
# Summary of the method: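 Male Sprague-Dawley rats (220–250 g) were fasted 18 h with water available. A 2 mL semisolid meal was given 30 min after drug, together with cisplatin 5 mg/kg i.v. Gastric emptying was determined 40 min later from stomach weights versus 0-time controls: [1 − test/control] × 100.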
# [8] = Tmax in rat at 5 mg/kg, po; format: ADME, organism-based; settings: in vivo
# [9] = Cmax in rat at 5 mg/kg, po; format: ADME, organism-based; design: dose 5 mg/kg, route oral; settings: in vivo
# [10] = tested on: Rattus norvegicus; assay: Induction of gastric emptying rate in Sprague-Dawley rat at 0.1 mg/kg, po administered prior to feeding measured after 30 mins; format: functional, Stomach; summary of the method: as §1
# [11] = Half life in rat at 5 mg/kg, po; format: ADME, organism-based; settings: in vivo
# [12] = tested on: Rattus norvegicus; assay: AUCinfinity in rat at 5 mg/kg, po; format: ADME, organism-based; design: dose 5 mg/kg, time infinity, route oral; settings: in vivo
# [13] = target: D(2) dopamine receptor (Homo sapiens) (UniProt P14416); settings: 1 to 2 uM
# [14] = target: Kappa-type opioid receptor (Homo sapiens) (UniProt P41145); settings: 1 to 2 uM
# [15] = target: 5-hydroxytryptamine receptor 1A (Homo sapiens) (UniProt P08908); settings: 1 to 2 uM
# [16] = target: Muscarinic acetylcholine receptor M2 (Homo sapiens) (UniProt P08172); settings: 1 to 2 uM
# [17] = target: T1, 5-hydroxytryptamine receptor 4; settings: 1 to 2 uM
# [18] = target: Muscarinic acetylcholine receptor M3 (Homo sapiens) (UniProt P20309); settings: 1 to 2 uM
# [19] = target: Substance-P receptor (Homo sapiens) (UniProt P25103); settings: 1 to 2 uM
# [20] = target: Adrenergic receptor alpha-1 (Homo sapiens) (UniProt P35348+P25100+P35368); settings: 1 to 2 uM
# [21] = target: Substance-K receptor (Homo sapiens) (UniProt P21452); settings: 1 to 2 uM
# [22] = target: Adrenergic receptor alpha-2 (Homo sapiens) (UniProt P08913+P18825+P18089); settings: 1 to 2 uM
# [23] = target: Motilin receptor (Homo sapiens) (UniProt O43193); settings: 1 to 2 uM
# [24] = target: D(2) dopamine receptor (Homo sapiens) (UniProt P14416); settings: 1 to 2 uM; remark: listed apart in the source
# [25] = target: Beta-1 adrenergic receptor (Homo sapiens) (UniProt P08588); settings: 1 to 2 uM
# [26] = target: Mu-type opioid receptor (Homo sapiens) (UniProt P35372); settings: 1 to 2 uM
# [27] = target: Cholecystokinin receptor type A (Homo sapiens) (UniProt P32238); settings: 1 to 2 uM
# [28] = target: 5-hydroxytryptamine receptor 2B (Homo sapiens) (UniProt P41595); settings: 1 to 2 uM
# [29] = target: D(3) dopamine receptor (Homo sapiens) (UniProt P35462); settings: 1 to 2 uM
# [30] = target: 5-hydroxytryptamine receptor 1B (Homo sapiens) (UniProt P28222); settings: 1 to 2 uM
# [31] = target: Somatostatin receptor type 2 (Homo sapiens) (UniProt P30874); settings: 1 to 2 uM
# [32] = target: 5-hydroxytryptamine receptor 3A (Homo sapiens) (UniProt P46098); settings: 1 to 2 uM
# [33] = target: 5-hydroxytryptamine receptor 2A (Homo sapiens) (UniProt P28223); settings: 1 to 2 uM
# Sequence of 5-hydroxytryptamine receptor 2A (Homo sapiens) (P28223 whole entry): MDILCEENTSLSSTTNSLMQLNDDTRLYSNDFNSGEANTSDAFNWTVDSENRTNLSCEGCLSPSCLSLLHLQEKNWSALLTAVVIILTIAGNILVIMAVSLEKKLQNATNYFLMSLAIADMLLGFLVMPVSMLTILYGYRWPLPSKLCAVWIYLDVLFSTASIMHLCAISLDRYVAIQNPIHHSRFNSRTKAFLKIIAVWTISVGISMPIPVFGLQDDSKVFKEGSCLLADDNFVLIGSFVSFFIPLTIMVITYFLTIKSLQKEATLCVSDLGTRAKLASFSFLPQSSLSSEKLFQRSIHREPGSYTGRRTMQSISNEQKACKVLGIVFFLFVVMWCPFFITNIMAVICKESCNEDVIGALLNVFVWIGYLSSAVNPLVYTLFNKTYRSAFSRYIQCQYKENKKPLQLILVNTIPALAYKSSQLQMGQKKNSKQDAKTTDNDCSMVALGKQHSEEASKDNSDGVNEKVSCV
# T1 sequence (Q13639 whole entry): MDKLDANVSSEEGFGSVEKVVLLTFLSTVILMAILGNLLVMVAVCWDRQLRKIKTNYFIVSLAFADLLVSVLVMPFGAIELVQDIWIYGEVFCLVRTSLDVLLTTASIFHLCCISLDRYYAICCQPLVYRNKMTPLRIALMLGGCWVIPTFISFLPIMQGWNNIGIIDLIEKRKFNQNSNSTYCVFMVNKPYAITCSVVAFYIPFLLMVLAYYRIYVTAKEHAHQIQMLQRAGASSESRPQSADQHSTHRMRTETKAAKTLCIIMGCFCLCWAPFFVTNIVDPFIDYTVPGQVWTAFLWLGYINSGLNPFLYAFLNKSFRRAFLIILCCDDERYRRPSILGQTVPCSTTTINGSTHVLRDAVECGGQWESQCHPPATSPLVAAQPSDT
# Sequence of 5-hydroxytryptamine receptor 4 (Rattus norvegicus, UniProt Q62758) (Q62758 whole entry): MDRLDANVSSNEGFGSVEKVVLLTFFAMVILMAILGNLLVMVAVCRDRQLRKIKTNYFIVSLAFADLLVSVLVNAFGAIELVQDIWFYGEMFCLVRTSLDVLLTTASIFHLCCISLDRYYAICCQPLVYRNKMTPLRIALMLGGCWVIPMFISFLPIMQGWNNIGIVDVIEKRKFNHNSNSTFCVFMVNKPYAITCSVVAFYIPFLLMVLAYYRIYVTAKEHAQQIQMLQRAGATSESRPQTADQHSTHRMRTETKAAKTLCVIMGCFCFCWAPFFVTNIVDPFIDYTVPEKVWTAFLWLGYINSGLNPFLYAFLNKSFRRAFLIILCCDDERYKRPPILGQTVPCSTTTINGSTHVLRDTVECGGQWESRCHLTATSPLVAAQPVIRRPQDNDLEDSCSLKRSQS
# Sequence of D(2) dopamine receptor (Homo sapiens) (P14416 whole entry): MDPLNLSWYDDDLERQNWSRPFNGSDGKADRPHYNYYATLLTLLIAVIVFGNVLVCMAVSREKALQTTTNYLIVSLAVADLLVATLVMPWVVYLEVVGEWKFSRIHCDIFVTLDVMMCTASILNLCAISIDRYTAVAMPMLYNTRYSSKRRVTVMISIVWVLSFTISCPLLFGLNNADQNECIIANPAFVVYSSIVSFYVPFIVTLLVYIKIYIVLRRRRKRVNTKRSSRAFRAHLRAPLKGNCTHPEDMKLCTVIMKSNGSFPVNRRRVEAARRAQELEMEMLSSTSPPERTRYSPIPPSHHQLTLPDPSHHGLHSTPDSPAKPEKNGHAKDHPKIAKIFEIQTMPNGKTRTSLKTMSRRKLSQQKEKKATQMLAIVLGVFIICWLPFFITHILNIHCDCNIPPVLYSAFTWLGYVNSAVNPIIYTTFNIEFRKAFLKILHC
# Sequence of Voltage-gated inwardly rectifying potassium channel KCNH2 (Q12809 whole entry): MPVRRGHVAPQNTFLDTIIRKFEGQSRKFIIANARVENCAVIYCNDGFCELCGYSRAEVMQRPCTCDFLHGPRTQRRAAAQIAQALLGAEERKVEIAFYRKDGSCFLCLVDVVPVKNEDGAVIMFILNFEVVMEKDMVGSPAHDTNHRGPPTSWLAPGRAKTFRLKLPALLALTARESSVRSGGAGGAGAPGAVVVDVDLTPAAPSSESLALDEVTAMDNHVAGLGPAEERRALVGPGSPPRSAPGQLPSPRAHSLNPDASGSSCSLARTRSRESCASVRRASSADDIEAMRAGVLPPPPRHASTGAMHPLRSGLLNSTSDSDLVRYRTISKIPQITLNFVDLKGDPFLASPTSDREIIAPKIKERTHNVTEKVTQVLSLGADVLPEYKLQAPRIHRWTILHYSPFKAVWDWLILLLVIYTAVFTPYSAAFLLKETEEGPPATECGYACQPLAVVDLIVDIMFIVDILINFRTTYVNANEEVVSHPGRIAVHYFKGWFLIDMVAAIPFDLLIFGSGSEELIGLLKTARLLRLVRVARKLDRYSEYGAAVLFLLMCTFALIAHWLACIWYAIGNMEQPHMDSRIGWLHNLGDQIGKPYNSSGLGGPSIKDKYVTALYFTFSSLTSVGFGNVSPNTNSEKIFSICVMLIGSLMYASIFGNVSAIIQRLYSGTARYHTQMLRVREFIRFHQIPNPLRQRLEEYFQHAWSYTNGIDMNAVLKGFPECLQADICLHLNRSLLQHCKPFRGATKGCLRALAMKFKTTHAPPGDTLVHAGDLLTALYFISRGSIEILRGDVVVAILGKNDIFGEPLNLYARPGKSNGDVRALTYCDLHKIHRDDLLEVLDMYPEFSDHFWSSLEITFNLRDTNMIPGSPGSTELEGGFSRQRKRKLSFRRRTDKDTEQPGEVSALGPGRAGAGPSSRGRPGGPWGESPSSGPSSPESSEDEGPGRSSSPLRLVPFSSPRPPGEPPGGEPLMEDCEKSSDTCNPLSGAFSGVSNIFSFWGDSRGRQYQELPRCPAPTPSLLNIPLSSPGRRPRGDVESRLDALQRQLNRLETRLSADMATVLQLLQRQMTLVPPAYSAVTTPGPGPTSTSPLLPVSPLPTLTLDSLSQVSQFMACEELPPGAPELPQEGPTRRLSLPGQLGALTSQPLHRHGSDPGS
# Sequence of 5-hydroxytryptamine receptor 2B (Homo sapiens) (P41595 whole entry): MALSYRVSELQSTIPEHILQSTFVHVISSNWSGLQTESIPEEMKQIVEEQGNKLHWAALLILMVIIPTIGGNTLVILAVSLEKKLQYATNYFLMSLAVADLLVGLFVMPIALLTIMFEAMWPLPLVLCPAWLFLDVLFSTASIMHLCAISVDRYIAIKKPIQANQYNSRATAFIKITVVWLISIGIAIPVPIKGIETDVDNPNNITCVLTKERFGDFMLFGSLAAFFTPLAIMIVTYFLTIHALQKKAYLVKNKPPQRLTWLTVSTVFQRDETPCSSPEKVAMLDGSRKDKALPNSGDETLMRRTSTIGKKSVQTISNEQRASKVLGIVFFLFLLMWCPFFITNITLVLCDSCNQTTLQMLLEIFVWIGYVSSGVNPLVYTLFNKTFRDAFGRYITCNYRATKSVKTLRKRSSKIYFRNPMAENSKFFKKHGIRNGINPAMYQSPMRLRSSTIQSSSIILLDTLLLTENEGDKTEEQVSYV
# Sequence of 5-hydroxytryptamine receptor 1B (Homo sapiens) (P28222 whole entry): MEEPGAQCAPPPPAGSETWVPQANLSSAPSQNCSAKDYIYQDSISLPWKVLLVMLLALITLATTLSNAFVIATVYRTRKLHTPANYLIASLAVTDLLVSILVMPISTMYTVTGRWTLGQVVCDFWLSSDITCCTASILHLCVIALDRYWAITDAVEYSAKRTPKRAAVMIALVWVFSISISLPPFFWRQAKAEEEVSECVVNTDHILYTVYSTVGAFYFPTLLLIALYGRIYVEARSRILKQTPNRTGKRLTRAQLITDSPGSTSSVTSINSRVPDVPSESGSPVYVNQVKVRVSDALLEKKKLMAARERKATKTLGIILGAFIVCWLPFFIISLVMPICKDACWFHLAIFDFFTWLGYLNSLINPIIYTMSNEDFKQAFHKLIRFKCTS
# Sequence of Mu-type opioid receptor (Homo sapiens) (P35372 whole entry): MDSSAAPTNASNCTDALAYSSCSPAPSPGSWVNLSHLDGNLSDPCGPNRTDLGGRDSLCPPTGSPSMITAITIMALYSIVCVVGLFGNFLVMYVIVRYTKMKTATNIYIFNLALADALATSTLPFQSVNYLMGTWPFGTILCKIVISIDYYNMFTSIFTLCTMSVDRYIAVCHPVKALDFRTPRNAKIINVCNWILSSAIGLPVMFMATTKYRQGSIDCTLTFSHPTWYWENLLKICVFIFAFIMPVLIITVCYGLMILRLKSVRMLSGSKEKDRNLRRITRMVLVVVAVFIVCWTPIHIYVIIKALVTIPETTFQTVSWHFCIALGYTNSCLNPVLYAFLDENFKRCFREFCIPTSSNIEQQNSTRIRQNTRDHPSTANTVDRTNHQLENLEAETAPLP
# Sequence of Muscarinic acetylcholine receptor M2 (Homo sapiens) (P08172 whole entry): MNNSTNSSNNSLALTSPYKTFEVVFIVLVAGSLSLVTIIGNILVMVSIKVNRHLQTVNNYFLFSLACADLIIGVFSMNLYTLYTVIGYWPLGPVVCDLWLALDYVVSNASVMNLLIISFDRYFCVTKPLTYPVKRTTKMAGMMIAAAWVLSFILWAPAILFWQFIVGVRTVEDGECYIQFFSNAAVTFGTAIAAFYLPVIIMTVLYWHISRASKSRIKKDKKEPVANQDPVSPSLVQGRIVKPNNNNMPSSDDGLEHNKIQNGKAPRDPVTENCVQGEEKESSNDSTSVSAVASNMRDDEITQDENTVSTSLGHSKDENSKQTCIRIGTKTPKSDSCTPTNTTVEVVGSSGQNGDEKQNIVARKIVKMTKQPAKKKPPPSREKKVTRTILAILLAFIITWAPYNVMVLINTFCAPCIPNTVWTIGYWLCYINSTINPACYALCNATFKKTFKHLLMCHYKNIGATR
# Sequence of Somatostatin receptor type 2 (Homo sapiens) (P30874 whole entry): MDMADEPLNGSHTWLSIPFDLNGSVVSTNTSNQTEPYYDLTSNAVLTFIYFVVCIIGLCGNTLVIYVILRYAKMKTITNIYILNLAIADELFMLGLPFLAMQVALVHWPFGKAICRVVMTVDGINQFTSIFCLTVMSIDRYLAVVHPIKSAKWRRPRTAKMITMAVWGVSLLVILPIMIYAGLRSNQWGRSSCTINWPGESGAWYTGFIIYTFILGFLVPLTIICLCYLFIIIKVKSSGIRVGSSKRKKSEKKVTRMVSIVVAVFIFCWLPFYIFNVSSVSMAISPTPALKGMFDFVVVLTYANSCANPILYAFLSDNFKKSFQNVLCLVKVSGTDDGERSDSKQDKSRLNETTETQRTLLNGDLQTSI
compound,measurement,setting,value
COc1cc(N)c(Cl)cc1C(=O)N[C@H]1CCN(CCCn2ncnn2)C[C@H]1OC,pIC50,[1],< 5.00
same,pIC50,[2],5.95
COc1cc(N)c(Cl)cc1C(=O)N[C@H]1CCN(CC2CCN(C(=O)N(C)C)CC2)C[C@H]1OC (relative stereo),pIC50,[2],7.28
same,Activity,[3],46%
COc1cc(N)c(Cl)cc1C(=O)N[C@H]1CCN(CC2CCN(C(=O)C(C)C)CC2)C[C@H]1OC.O=C(O)/C=C\C(=O)O,solubility,[4],> 10 mg/mL
COc1cc(N)c(Cl)cc1C(=O)N[C@@H]1CCN(CC2CCN(C(=O)C(C)C)CC2)C[C@@H]1OC,pIC50,[2],7.17
same,Activity,[3],61.7%
COc1cc(N)c(Cl)cc1C(=O)N[C@H]1CCN(CCC(=O)N2CCCCC2)C[C@H]1OC (relative stereo),pIC50,[2],6.25
same,pEC50,[5],5.98
COc1cc(N)c(Cl)cc1C(=O)N[C@H]1CCN(CC2CCN(C(=S)C(C)C)CC2)C[C@H]1OC (relative stereo),pIC50,[2],6.81
same,Activity,[3],67.3%
COc1cc(N)c(Cl)cc1C(=O)N[C@H]1CCN(CC2CCN(C(=O)CC(C)C)CC2)C[C@H]1OC (relative stereo),Activity,[3],54.3%
COc1cc(N)c(Cl)cc1C(=O)N[C@H]1CCN(CC2CCN(C(=O)C(C)C)CC2)C[C@H]1OC.Cl,solubility,[4],> 15 mg/mL
COc1cc(N)c(Cl)cc1C(=O)N[C@H]1CCN(CC2CCN(C(=O)C(C)C)CC2)C[C@H]1OC (racemic) [listing 1 of 2 here],Activity,[6],46.9%
same,Activity,[7],58.6%
same,Tmax,[8],15 min
same,Cmax,[9],572 ng/mL
same,Activity,[10],46.2%
same,pIC50,[2],6.87
same,half-life,[11],58.8 min
same,AUC,[12],483 ng·h/mL
same,Activity,[3],59.1%
same,pEC50,[5],7.34
CCC(=O)N1CCC(CN2CC[C@H](NC(=O)c3cc(Cl)c(N)cc3OC)[C@H](OC)C2)CC1 (relative stereo),pIC50,[2],6.48
same,Activity,[3],57.8%
same,pEC50,[5],6.42
COc1cc(N)c(Cl)cc1C(=O)N[C@H]1CCN(CC2CCN(C(=O)C(C)(C)C)CC2)C[C@H]1OC (relative stereo),Activity,[7],56.6%
same,Tmax,[8],15 min
same,Cmax,[9],345 ng/mL
same,pIC50,[2],6.93
same,half-life,[11],46.2 min
same,AUC,[12],263 ng·h/mL
same,Activity,[3],56.4%
same,pEC50,[5],7.00
COc1cc(N)c(Cl)cc1C(=O)N[C@H]1CCN(CCn2cccc2)C[C@H]1OC (relative stereo),pIC50,[2],5.24
COC(=O)N1CCC(CN2CC[C@H](NC(=O)c3cc(Cl)c(N)cc3OC)[C@H](OC)C2)CC1 (relative stereo),pIC50,[2],6.72
same,Activity,[3],56.2%
COc1cc(N)c(Cl)cc1C(=O)N[C@H]1CCN(CC2CCN(C(=O)C(C)C)CC2)C[C@H]1OC (racemic) [listing 2 of 2 here],inhibition,[13],50%
same,inhibition,[14],50%
same,inhibition,[15],50%
same,inhibition,[16],50%
same,inhibition,[17],50%
same,inhibition,[18],50%
same,inhibition,[19],50%
same,inhibition,[20],50%
same,inhibition,[21],50%
same,inhibition,[22],50%
same,inhibition,[23],50%
same,inhibition,[24],50%
same,inhibition,[25],50%
same,inhibition,[26],50%
same,inhibition,[27],50%
same,inhibition,[28],50%
same,inhibition,[29],50%
same,inhibition,[30],50%
same,inhibition,[31],50%
same,inhibition,[32],50%
same,inhibition,[33],50%
COc1cc(N)c(Cl)cc1C(=O)N[C@H]1CCN(CCCn2cccc2)C[C@H]1OC (relative stereo),pIC50,[2],6.19
same,pEC50,[5],6.17
CCCC(=O)N1CCC(CN2CC[C@H](NC(=O)c3cc(Cl)c(N)cc3OC)[C@H](OC)C2)CC1 (relative stereo),pIC50,[2],6.75
same,Activity,[3],48.6%
CCCOC(=O)N1CCC(CN2CC[C@H](NC(=O)c3cc(Cl)c(N)cc3OC)[C@H](OC)C2)CC1 (relative stereo),pIC50,[2],6.87
same,Activity,[3],57.7%
CCOC(=O)N1CCC(CN2CC[C@H](NC(=O)c3cc(Cl)c(N)cc3OC)[C@H](OC)C2)CC1,pIC50,[2],6.42
same,Activity,[3],55.9%
COc1cc(N)c(Cl)cc1C(=O)N[C@H]1CCN(CC2CCN(C(=O)C(C)C)CC2)C[C@H]1OC.O=C(O)CC(O)(CC(=O)O)C(=O)O,solubility,[4],> 30 mg/mL
COc1cc(N)c(Cl)cc1C(=O)N[C@H]1CCN(CC2CCN(C(=O)C(C)C)CC2)C[C@H]1OC.O=C(O)C(O)C(O)C(=O)O,solubility,[4],> 30 mg/mL
CCC(=O)N1CCC(CCN2CC[C@H](NC(=O)c3cc(Cl)c(N)cc3OC)[C@H](OC)C2)CC1 (relative stereo),pIC50,[2],6.09
COc1cc(N)c(Cl)cc1C(=O)N[C@H]1CCN(CCCn2ccnc2)C[C@H]1OC (relative stereo),pIC50,[2],5.93
same,pEC50,[5],6.60
COc1cc(N)c(Cl)cc1C(=O)N[C@H]1CCN(CCCOc2ccc(F)cc2)C[C@H]1OC (relative stereo) [REL-CISAPRIDE],Activity,[7],57.2%
same,Tmax,[8],15 min
same,Cmax,[9],104 ng/mL
same,half-life,[11],88.8 min
same,AUC,[12],142 ng·h/mL
same,Activity,[3],57.1%
COc1cc(N)c(Cl)cc1C(=O)N[C@H]1CCN(CC2CCN(C(=O)C(C)C)CC2)C[C@H]1OC.CS(=O)(=O)O,solubility,[4],> 10 mg/mL
COc1cc(N)c(Cl)cc1C(=O)N[C@H]1CCN(CCCn2cncn2)C[C@H]1OC (relative stereo),pIC50,[1],5.11
same,pIC50,[2],5.90
same,pEC50,[5],6.15
COc1cc(N)c(Cl)cc1C(=O)N[C@H]1CCN(CC2CCN(C(C)=O)CC2)C[C@H]1OC (relative stereo),pIC50,[2],6.23
same,Activity,[3],39.5%
COc1cc(N)c(Cl)cc1C(=O)N[C@H]1CCN(CC2CCN(C(=O)NC(C)C)CC2)C[C@H]1OC (relative stereo),pIC50,[2],7.14
same,Activity,[3],59.9%
Br.COc1cc(N)c(Cl)cc1C(=O)N[C@H]1CCN(CC2CCN(C(=O)C(C)C)CC2)C[C@H]1OC,solubility,[4],< 5 mg/mL
CCC(=S)N1CCC(CN2CC[C@H](NC(=O)c3cc(Cl)c(N)cc3OC)[C@H](OC)C2)CC1 (relative stereo),pIC50,[2],6.23
same,Activity,[3],61%
COc1cc(N)c(Cl)cc1C(=O)N[C@H]1CCN(CCC(=O)N2CCOCC2)C[C@H]1OC (relative stereo),pIC50,[2],6.02
CCC(=O)N1CCCC(CN2CC[C@H](NC(=O)c3cc(Cl)c(N)cc3OC)[C@H](OC)C2)C1 (relative stereo),pIC50,[2],6.31
same,pEC50,[5],5.81
COc1cc(N)c(Cl)cc1C(=O)N[C@H]1CCN(CCC(=O)N2CCCC2)C[C@H]1OC (relative stereo),pIC50,[2],6.04
COc1cc(N)c(Cl)cc1C(=O)N[C@H]1CCN(CCC(=O)N2CCC(Cc3ccccc3)CC2)C[C@H]1OC (relative stereo),pIC50,[2],7.18
same,pEC50,[5],5.22
COc1cc(N)c(Cl)cc1C(=O)N[C@H]1CCN(CC2CCN(C(=O)C(C)C)CC2)C[C@H]1OC,pIC50,[2],< 5.00
same,Activity,[3],56.5%
